MrgX1 PAM: human MrgX1 positive allosteric modulation, primary screen; MrgX1-HEK293, Fluo-4 calcium flux, FDSS; stronger effect = higher value; B-score at 10 µM; actives 0.63% (n = 310,000); AID 588675;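 active means plate-corrected calcium response at least 3 library SD above typical, normal starting fluorescence, not activating the receptor alone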;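 further: compound read alongside a low EC10 to EC30 dose of BAM8-22 agonist; peak minus trough fluorescence over baseline measured at the second addition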
Target sequence (Q96LB2 whole entry, looked up): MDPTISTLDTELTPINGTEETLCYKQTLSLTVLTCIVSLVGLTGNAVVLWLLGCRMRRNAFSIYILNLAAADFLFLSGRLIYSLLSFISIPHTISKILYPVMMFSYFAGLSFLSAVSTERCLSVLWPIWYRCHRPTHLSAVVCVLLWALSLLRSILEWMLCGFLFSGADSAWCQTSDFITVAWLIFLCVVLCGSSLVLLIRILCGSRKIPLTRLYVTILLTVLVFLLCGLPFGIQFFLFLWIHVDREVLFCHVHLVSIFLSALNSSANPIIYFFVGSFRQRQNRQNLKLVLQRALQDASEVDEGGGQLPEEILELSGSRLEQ
MrgX1 ag: human MrgX1 receptor agonism, primary screen; MrgX1-HEK293 cells, Fluo-4 calcium fluorescence, agonist mode; stronger effect = higher value; Q96LB2; actives 0.44% (n = 310,000); B-score at 10 µM;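 active means calcium response B-score plate-corrected fluorescence ratio at least 3 library SD, with starting fluorescence B-score inside 5 SD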
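System – MrgX1-expressing HEK293 cells · Incubation – cells plated overnight, dye loaded 0.5 h 37 °C, 0.5 h room temperature · Technique – kinetic Fluo-4 NW fluorescence of intracellular calcium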
RGS4 act: RGS4 potentiation or activation. B-score at 10 µM. AID 463111. HEK293 M3R/inducible RGS4, carbachol calcium flux Fluo4; stronger effect = lower value. actives 0.92% (n = 310,000);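 active means B-score of the integrated calcium signal more than 4 SD below the library mean, with starting fluorescence not abnormally high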;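 further: negative B-score means reduced calcium response which marks RGS4 activation or potentiation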
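Assay system: Inducible-RGS4 HEK293 cells carrying M3 receptor | Schedule: Compound preincubation 20 min at room temperature before agonist | Signal: Kinetic calcium fluorescence imaging with Fluo4-AM dye, 2 µM | Read-out basis: B score from integrated fluorescence ratio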
RGS4 inh: inhibitors of human RGS4 | P49798 | AID 463165 | HEK293 M3R/RGS4 inducible, Fluo-4 calcium flux; stronger effect = higher value; triggered by carbachol at its EC20 | actives 0.45% (n = 310,000) | B-score at 10 µM;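 active means B-score, a plate-corrected calcium signal, over three deviations above library mean, with baseline fluorescence within five deviations of library mean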;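 further: RGS4 expression induced by doxycycline in cells with stable M3 receptor; B-score is computed from the integrated fluorescence ratio over baseline after carbachol; higher B-score means a larger calcium signal and so more RGS4 inhibition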
Target sequence (P49798 whole entry, looked up): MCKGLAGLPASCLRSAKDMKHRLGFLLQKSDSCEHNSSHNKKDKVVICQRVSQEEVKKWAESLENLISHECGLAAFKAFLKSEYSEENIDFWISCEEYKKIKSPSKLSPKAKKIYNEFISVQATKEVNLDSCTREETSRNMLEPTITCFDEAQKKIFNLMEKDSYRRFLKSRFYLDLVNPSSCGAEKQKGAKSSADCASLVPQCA
MrgX1 antagonist: antagonists of human MrgX1 receptor | Q96LB2 | MRGX1-HEK293 calcium flux, Fluo-4, BAM8-22 antagonism; stronger effect = lower value | B-score at 10 µM | actives 1.3% (n = 310,000) | AID 588676;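 active means calcium-response B-score plate-corrected more than 3 library SD below zero, starting fluorescence within 5 deviations, no agonist response on first addition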;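 further: peak minus trough fluorescence over baseline after final BAM8-22 challenge near maximal dose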
RGS4 activ val: confirmation of RGS4 activators; shares compounds with RGS4 act; inhibition, % at 10 µM; HEK293 M3R/RGS4 inducible, carbachol calcium flux Fluo4; actives 89% (n = 1,100);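 active means inhibition above 3 SD of the buffer control wells, cut at about 41% in these data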;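 further: signal is the integrated peak-minus-minimum Fluo4 fluorescence over baseline ratio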
RGS4 act ctr: counter-screen for RGS4 activators: effect in non-induced cells | shares compounds with RGS4 act | HEK293 M3R non-induced RGS4, Fluo4 calcium flux; after carbachol challenge at its EC90 | inhibition, % at 10 µM | actives 82% (n = 1,100) | AID 602283;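 active means inhibition exceeding 3 SD of buffer-only control wells, cut at about 26% in these data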;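 further: percent drop in integrated peak-minus-baseline over baseline Fluo4 ratio after carbachol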
* hit, by the source's call. In the library only some 3.5% were active in any assay of this set; here they are far more common.

How did COc1ccc(N2CC(O)=C(c3nc(-c4ccc(F)cc4)cs3)C2=N)cc1Cl do in these assays?
MrgX1 PAM: inactive; MrgX1 ag: inactive; RGS4 act: inactive; RGS4 inh: inactive; MrgX1 antagonist: inactive

How did O=C(c1cccc(COc2ccc(Cl)cc2Cl)c1)N1CCN(c2ccccn2)CC1 do in these assays?
MrgX1 PAM: inactive; MrgX1 ag: inactive; RGS4 act: -7.88*; RGS4 inh: inactive; MrgX1 antagonist: inactive; RGS4 activ val: 94.0*; RGS4 act ctr: 80.3*

Results for CCOC(=O)c1c(N)sc2c(OCC)c(Br)ccc12 ?
MrgX1 PAM: inactive; MrgX1 ag: inactive; RGS4 act: inactive; RGS4 inh: inactive; MrgX1 antagonist: inactive

How did COc1ccc(NS(=O)(=O)c2ccc(C)c(C(=O)N3CC(C)OC(C)C3)c2)cc1 (centres undefined) do in these assays?
MrgX1 PAM: inactive; MrgX1 ag: inactive; RGS4 act: inactive; RGS4 inh: inactive; MrgX1 antagonist: inactive

How did CCOC(=O)c1ccccc1NS(=O)(=O)c1cnn(CC)c1C do in these assays?
MrgX1 PAM: inactive; MrgX1 ag: inactive; RGS4 act: inactive; RGS4 inh: inactive; MrgX1 antagonist: inactive

What do the screens show for `CCCCCCc1cc2cc(-c3nnc(-c4ccccc4OC)o3)c(=O)oc2cc1O`?
MrgX1 PAM: inactive; MrgX1 ag: inactive; RGS4 act: inactive; RGS4 inh: inactive; MrgX1 antagonist: inactive

What do the screens show for `CCN(CC)S(=O)(=O)c1ccc(N2CCc3ccccc3C2)nc1`?
MrgX1 PAM: inactive; MrgX1 ag: inactive; RGS4 act: -10.3*; RGS4 inh: inactive; MrgX1 antagonist: inactive; RGS4 activ val: 60.0*; RGS4 act ctr: 83.8*

How did O=C(CCS(=O)(=O)Cc1ccccc1)Nc1nc2c(s1)CCCC2 do in these assays?
MrgX1 PAM: inactive; MrgX1 ag: inactive; RGS4 act: -10.6*; RGS4 inh: inactive; MrgX1 antagonist: inactive; RGS4 activ val: 0.0; RGS4 act ctr: 0.0

How did Cc1ccc(-c2nnc(N3CCN(c4ccccn4)CC3)c3ccccc23)cc1 do in these assays?
MrgX1 PAM: inactive; MrgX1 ag: inactive; RGS4 act: -7.68*; RGS4 inh: inactive; MrgX1 antagonist: inactive; RGS4 activ val: 93.5*; RGS4 act ctr: 90.8*

Results for CCN(CC)CC(=O)N1c2ccccc2Sc2ccccc21 ?
MrgX1 PAM: inactive; MrgX1 ag: inactive; RGS4 act: -8.54*; RGS4 inh: inactive; MrgX1 antagonist: inactive; RGS4 activ val: 93.0*; RGS4 act ctr: 81.3*

What do the screens show for `CCOC(=O)c1nnn(-c2nonc2-n2cccc2)c1CN1CCC(C)CC1`?
MrgX1 PAM: inactive; MrgX1 ag: inactive; RGS4 act: -8.02*; RGS4 inh: inactive; MrgX1 antagonist: inactive; RGS4 activ val: 71.5*; RGS4 act ctr: 0.0

What do the screens show for `S=C1N(c2ccccc2)C(c2ccc(Br)cc2)N2CCCN12` (centres undefined)?
MrgX1 PAM: inactive; MrgX1 ag: inactive; RGS4 act: -10.7*; RGS4 inh: inactive; MrgX1 antagonist: inactive; RGS4 activ val: 94.0*; RGS4 act ctr: 90.3*

Results for CCn1ccnc1CNC(=O)c1ccc2oc(C(C)C)nc2c1 ?
MrgX1 PAM: inactive; MrgX1 ag: inactive; RGS4 act: -8.24*; RGS4 inh: inactive; MrgX1 antagonist: inactive; RGS4 activ val: 82.0*; RGS4 act ctr: 47.3*

How did COc1ccc(CNC(=O)CCS(=O)(=O)c2ccc3c(c2)CC(C)N3C(=O)C2CC2)cc1 (centres undefined) do in these assays?
MrgX1 PAM: inactive; MrgX1 ag: inactive; RGS4 act: inactive; RGS4 inh: inactive; MrgX1 antagonist: inactive

How did CC(C)C1Oc2ccccc2C(=O)N(CC(=O)c2ccc3c(c2)OCCO3)C1=O (centres undefined) do in these assays?
MrgX1 PAM: inactive; MrgX1 ag: inactive; RGS4 act: -7.85*; RGS4 inh: inactive; MrgX1 antagonist: inactive; RGS4 activ val: 0.0; RGS4 act ctr: 0.0

What do the screens show for `O=C1NC(O)(c2ccccc2)Oc2ccccc21` (centres undefined)?
MrgX1 PAM: inactive; MrgX1 ag: inactive; RGS4 act: inactive; RGS4 inh: inactive; MrgX1 antagonist: inactive

What do the screens show for `COc1ccc(C(=O)COC(=O)c2ccc(OC)c(OC)c2)cc1OC`?
MrgX1 PAM: inactive; MrgX1 ag: inactive; RGS4 act: inactive; RGS4 inh: inactive; MrgX1 antagonist: inactive

Results for O=C(NCC1CCCO1)c1csc2c1CCCCC2 (centres undefined) ?
MrgX1 PAM: inactive; MrgX1 ag: inactive; RGS4 act: -9.13*; RGS4 inh: inactive; MrgX1 antagonist: inactive; RGS4 activ val: 0.0; RGS4 act ctr: 0.0

What do the screens show for `Cc1ccc(S(=O)(=O)Nc2ccnc(-c3cccnc3)n2)cc1`?
MrgX1 PAM: inactive; MrgX1 ag: inactive; RGS4 act: inactive; RGS4 inh: inactive; MrgX1 antagonist: inactive

Results for CCN(CC)CC#CC(O)(c1ccccc1)c1ccccc1 ?
MrgX1 PAM: inactive; MrgX1 ag: inactive; RGS4 act: -12.6*; RGS4 inh: inactive; MrgX1 antagonist: inactive; RGS4 activ val: 93.5*; RGS4 act ctr: 91.8*

What do the screens show for `CC1CN(C(=O)CSc2nnc(-c3ccccc3)o2)CC(C)O1` (centres undefined)?
MrgX1 PAM: inactive; MrgX1 ag: inactive; RGS4 act: inactive; RGS4 inh: inactive; MrgX1 antagonist: inactive

Results for C=CCn1c(=NC(=O)c2cccc(N3C(=O)CCC3=O)c2)sc2cccc(OC)c21 ?
MrgX1 PAM: inactive; MrgX1 ag: inactive; RGS4 act: -10.2*; RGS4 inh: inactive; MrgX1 antagonist: inactive; RGS4 activ val: 92.0*; RGS4 act ctr: 72.8*

How did CCC(=O)N1CCCN(S(=O)(=O)c2ccc(C)cc2)C1c1ccc(OC)cc1 (centres undefined) do in these assays?
MrgX1 PAM: inactive; MrgX1 ag: inactive; RGS4 act: inactive; RGS4 inh: inactive; MrgX1 antagonist: inactive

What do the screens show for `OCC1(Cc2ccccc2Cl)CCN(C/C=C/c2ccccc2)CC1`?
MrgX1 PAM: inactive; MrgX1 ag: inactive; RGS4 act: -9.22*; RGS4 inh: inactive; MrgX1 antagonist: inactive; RGS4 activ val: 93.5*; RGS4 act ctr: 82.8*
